Screens: PubChem, several laboratories
The list is not random: actives were taken first. Their share in the collection is about 5.3%.
PLK1 inh: PLK1 (human) kinase inhibition | recombinant PLK1 kinase, TR-FRET peptide phosphorylation | inhibition, % at 10 µM | 97,000 tested, 0.53% active;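 active = inhibition of 50% or more in the single-concentration screen; inactive = inhibition below 50%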;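 note: 0% = DMSO max control and 100% = H-89 dihydrochloride min control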
Target sequence (P53350 whole entry, looked up): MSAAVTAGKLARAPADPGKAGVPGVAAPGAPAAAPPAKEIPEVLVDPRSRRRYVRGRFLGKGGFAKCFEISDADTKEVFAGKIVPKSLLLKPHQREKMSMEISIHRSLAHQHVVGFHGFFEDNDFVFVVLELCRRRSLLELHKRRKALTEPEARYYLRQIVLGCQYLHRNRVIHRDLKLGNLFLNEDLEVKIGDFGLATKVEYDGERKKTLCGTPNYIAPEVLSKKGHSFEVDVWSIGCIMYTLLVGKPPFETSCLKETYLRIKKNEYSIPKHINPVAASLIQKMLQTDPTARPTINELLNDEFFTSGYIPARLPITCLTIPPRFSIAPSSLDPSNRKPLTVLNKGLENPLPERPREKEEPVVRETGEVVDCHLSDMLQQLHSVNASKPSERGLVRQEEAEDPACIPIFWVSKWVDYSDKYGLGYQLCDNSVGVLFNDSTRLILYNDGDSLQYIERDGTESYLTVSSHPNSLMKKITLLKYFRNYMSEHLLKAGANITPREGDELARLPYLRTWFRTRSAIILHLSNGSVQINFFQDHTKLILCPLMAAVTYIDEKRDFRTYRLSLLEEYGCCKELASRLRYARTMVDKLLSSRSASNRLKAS
Cav3 T inh: inhibitors of human Cav3.2 T-type calcium channel; 100,000 tested, 4% active; Cav3.2-expressing cells, Fluo-4 calcium fluorescence FDSS; active compounds read low; O95180; B-score at 10 µM;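 active = single-dose well whose peak fluorescence ratio is a statistical outlier from its plate by either plate-standardised score or position-corrected B-score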
EphB4 antag: blocks human EphB4 binding to ephrin-B2; P54760; EphB4 LBD / TNYL-RAW-Alexa532 peptide, fluorescence polarization; inhibition, % at 7 µM; 97,000 tested, 0.15% active;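 active = inhibition above the screen-wide mean inhibition plus 3 SD, cut at about 15% in these data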;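 note: 0% = DMSO wells and 100% = excess unlabeled TNYL-RAW peptide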
Rev-RRE block: inhibitors of HIV-1 Rev-RRE RNA interaction. P05866. Rev peptide-RRE RNA binding, FRET. inhibition, % at 8 µM. 97,000 tested, 0.79% active. AID 704;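 active = inhibition above the screen-wide mean plus 3 SD, cut at about 35% in these data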;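 note: 0% = median DMSO wells and 100% = median Neomycin B control wells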
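Assay system: Labelled RRE RNA duplex and labelled Rev peptide | Times: 5 min preincubation and 15 min binding, 25 °C | Detection: FRET, ex 480 nm, em 540 and 671 nm | Evaluation: % inhibition of FRET ratio versus controls | Benchmarks: DMSO wells as 0% and neomycin B wells as 100% inhibition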
FAK blocker: inhibitors of human focal adhesion kinase; Q05397; biochemical FAK kinase activity assay; inhibition, %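 (tested at 7 µM)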; 97,000 tested, 0.84% active; in the data active = inhibition above about 19%;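 note: 0% = DMSO and 100% = reference compound high control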
PLK1 PBD inh: blocks phosphopeptide binding to human Plk1 polo box domain; P53350; Plk1 PBD phosphopeptide binding, fluorescence polarization; inhibition, %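 (tested at about 20 µM)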; 97,000 tested, 0.13% active; AID 693; in the data active = inhibition above about 34%, passing the limit was not always enough
Active calls of the source: *; x = no result given.

SMILES	PLK1 inh	Cav3 T inh	EphB4 antag	Rev-RRE block	FAK blocker	PLK1 PBD inh
COc1c(O)cccc1[C@@H](O)C1CCN(CCc2ccc(F)cc2)CC1	x	0.22	x	x	x	x
COc1ccc(Cn2cnc3c([N+](=O)[O-])c(C)c(C)cc32)cc1	-5	-6.2*	-2	8	5	-15
COc1cc(NCCCC(C)N)c2ncccc2c1 (centres undefined)	33	1.3	-6	-18	26*	8
CCOC(=O)Cc1c(C)[nH]c(=S)[nH]c1=O	2	-0.28	-3	1	-8	-17
Cc1ccc(-c2cc(C(F)F)nc(NCc3cccnc3)n2)cc1	-1	-4.4*	0	5	-2	-7
CC[C@@H]1CC=C[C@H]2[C@H]1C(=O)N(Cc1ccccc1)[C@H]2c1ccc2ccccc2c1	x	-2.6	x	x	x	x
CC1CCCCC1NC(=O)c1ccc(N2CCCC2=O)cc1 (centres undefined)	-22	-5.1*	-10	2	-2	-11
Cc1cc(C)c(C#N)c(Sc2nnnn2-c2ccccc2)n1	-25	-0.095	-3	3	1	19
CCOC(=O)c1sc2nc(CC(=O)OC)nc(NCc3ccco3)c2c1C	-8	-0.62	-2	39*	0	20
CC1CCCN(C(=O)Nc2cccc(NC(=O)N3CCCC(C)C3C)c2)C1C (centres undefined)	-16	-5.8*	-3	5	-2	-15
CC1(c2cc(C(F)(F)F)n3nc(C(=O)O)cc3n2)CC1	-4	0.22	-7	2	-1	8
O=C(c1ccccc1C(=O)N1CCN(c2ccccc2F)CC1)N1CCN(c2ccccc2F)CC1	x	-3.9*	x	x	x	x
CCCOC(=O)C1=C(C)OC23OC(N)=C(C#N)C12C(=O)c1ccccc13 (centres undefined)	-6	-0.84	4	2	5	2
COc1ccc([N+](=O)[O-])cc1N(CC(O)CN(CC(C)C)CC(C)C)S(=O)(=O)c1ccccc1 (centres undefined)	-13	-3.9*	2	-2	0	-4
O=C(C1=C(O)C(=O)N(c2ncccn2)C1c1ccc(Cl)cc1)c1ccco1 (centres undefined)	-7	0.27	4	32	-2	-13
COc1ccc(S(=O)(=O)N2CCC(C(=O)N3CCc4ccccc4C3)CC2)cc1	-16	-1.1	-2	13	-3	1
O=c1c2ccccc2c(-c2ccccc2)nn1-c1cc(Cl)ccc1[N+](=O)[O-]	-4	-6.9*	5	6	4	-24
COc1cccc(-c2nc(CS(=O)(=O)CC(=O)NCCCN3CCc4ccccc4C3)c(C)o2)c1	-11	-5.7*	1	12	3	-2
COc1ccccc1S(=O)Cc1ccc(C(=O)NCCc2ccc(Cl)cc2)o1 (centres undefined)	60*	-0.81	0	8	5	-21
CCOC(=O)CC(=O)CSc1nc(-c2cccnc2)cc(C)c1C#N	1	0.51	3	0	-3	-35
COc1cc(-c2c(C#N)c(N)nc3c2CCCC3)ccc1O	0	0.17	-4	-4	-2	-6
CN(C(=O)CSc1ncccc1C(=O)O)c1ccccc1	-6	-3.5*	0	8	-2	21
O=C(c1ccc(CNc2c(NC3CCCCC3)c(=O)c2=O)cc1)N1CCc2ccccc21	-6	x	0	13	-3	-11
C=CC[n+]1c(-c2ccc(OCC)cc2)csc1NNC(=O)Nc1ccccc1	5	-2	2	3	-1	-2
CCOC(=O)Cc1csc(SCC(=O)Nc2cccc(Cl)c2)n1	-12	-3.8*	-5	2	0	5
SMILES	PLK1 inh	Cav3 T inh	EphB4 antag	Rev-RRE block	FAK blocker	PLK1 PBD inh
Cn1c(SC/C=C/c2ccccc2)nnc1-c1ccco1	-2	0.62	3	9	4	6
O=C(COc1ccccc1)NNC(=S)NC(=O)c1ccc(Cl)cc1Cl	-8	-4.1*	8	3	-3	-6
C=CCn1c(SCC(=O)Nc2cc3oc4ccccc4c3cc2OC)nnc1-c1cnccn1	-7	-4.2*	-2	0	0	8
COc1cccc(NC(=O)C2CCN(Cc3cnn(-c4ccccc4)c3-n3cccc3)CC2)c1	-1	-10*	9	12	0	-12
CC(C)C[C@H](NC(=O)c1[nH]cnc1C(=O)N[C@@H](C)c1ccccc1)C(=O)OCc1ccccc1	x	-2.6	x	x	x	x
CCN(CC)S(=O)(=O)c1ccc(C(=O)OCn2nnc3ccccc3c2=O)cc1	-11	0.43	6	18	4	6
CC1CCCCN1S(=O)(=O)c1ccc(C(=O)Nc2nnc(-c3ccccc3Cl)o2)cc1 (centres undefined)	-15	x	9	10	0	7
COCCn1nnnc1C(c1ccccc1OC)N1CCN(c2ccccc2)CC1 (centres undefined)	-11	-0.1	0	9	-4	-20
CCOC(=O)Cc1csc(SCC(=O)Nc2cc(Cl)ccc2Oc2ccccc2)n1	-11	-5.6*	4	9	1	-2
COc1ccc2c(CC(=O)NCc3ccc4c(c3)OCO4)coc2c1	-4	-2.7	-8	-1	9	-4
COc1ccccc1/C=C1\S/C(=N/NC(=O)c2cccc(Br)c2)NC1=O	-11	-4.2*	-3	9	0	34
COCCn1c(C)cc(C2=NNC(=Nc3ccccc3F)SC2)c1C	-12	-4.4*	4	-1	0	33
CCCCCCn1c(=O)c(-c2ccccc2)c(O)c2ccccc21	0	-7.1*	3	-5	-4	9
CN1C(C(=O)NCc2ccccc2)CC2Cn3c(nc4cc5ccccc5cc43)C21 (centres undefined)	x	-3	x	x	x	x
FC(F)(F)C(Oc1nc(NC2CCCCC2)nc(N2CCOCC2)n1)C(F)(F)F	-6	-4.9*	8	4	-4	-3
O=C1COc2ccc(C(=O)c3ccccc3C(=O)NCc3ccco3)cc2N1	-11	-3	-2	-5	0	-20
CCOC(=O)C1=C(C)N(CCCC(=O)O)C(=O)NC1c1ccc(C(F)(F)F)cc1 (centres undefined)	x	1.2	x	x	x	x
COC(C[C@H]1O[C@H]1[C@H](O)COCc1ccccc1)OC	x	1	x	x	x	x
Cc1ccc(-c2noc(CSc3nnnn3C3CCCCC3)n2)cc1	-16	-4.6*	3	14	2	20
COc1ccc(N/C(=C(/C(Cl)=C(Cl)Cl)[N+](=O)[O-])n2nnc3ccccc32)cc1OC	6	-0.34	2	38*	-1	6
O=C(C1=C(O)C(=O)N(c2ncccn2)C1c1ccc(Cl)c(Cl)c1)c1ccco1 (centres undefined)	-17	-0.82	-5	51*	2	0
